# Test results published in ChEMBL document CHEMBL5257059, “Pyridine-Based 1,2,4-Triazolo-Tethered Indole Conjugates Potentially Affecting TNKS and PI3K in Colorectal Cancer” (ACS Med Chem Lett, 2023).
# Calls of active or inactive are those of the source. The calls are words filed in the database; no cut-off is given here.
# Assays:
# HT-29 [1] = assay: Induction of cell cycle arrest in human HT-29 cells assessed as accumulation of cells at G2/M phase at 1 uM incubated for 24 hrs by RNase/PI staining based flow cytometry analysis (reference value: 23.695 %); type: functional
# HT-29 [2] = assay: Induction of cell cycle arrest in human HT-29 cells assessed as accumulation of cells at subG1 phase at 1 uM incubated for 24 hrs by RNase/PI staining based flow cytometry analysis (reference value: 1.798%); type: functional
# HT-29 [3] = assay: Induction of apoptosis in human HT29 cells assessed as increase in early apoptotic cells at 1 uM incubated for 24 hrs by annexin V/PI staining based flow cytometry analysis; type: functional, cell-based
# In short: (§1)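 Annexin/PI double staining of HT-29 cells after 24 h exposure at 1, 2 or 4 μM. Flow cytometry gated early apoptotic, late apoptotic and necrotic populations, reported as % of cells. Comparison to untreated control used two-way ANOVA followed by Tukey's post hoc analysis.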
# HT-29 [4] = assay: Induction of apoptosis in human HT29 cells assessed as increase in late apoptotic cells at 1 uM incubated for 24 hrs by annexin V/PI staining based flow cytometry analysis; type: functional, cell-based; in short: as §1
# HT-29 [5] = assay: Downregulation of TAB-182 protein expression in human HT-29 cells at 1 uM by immunostaining based confocal microscopic analysis; type: functional, cell-based
# [6] = biological target: Phosphatidylinositol 3-kinase regulatory subunit alpha (Homo sapiens) (UniProt P27986); assay: Inhibition of PI3K-P85 phosphorylation in human HT-29 cells at 1 uM incubated for 72 hrs by Western blot analysis; type: cell-based
# HT-29 [7] = assay: Inhibition of AXIN-1 protein expression in human HT-29 cells at 1 uM incubated for 72 hrs by Western blot analysis; type: functional, cell-based
# HT-29 [8] = assay: Inhibition of TAB-182 protein expression in human HT-29 cells at 1 uM incubated for 72 hrs by Western blot analysis; type: functional, cell-based
# HT-29 [9] = assay: Inhibition of beta-catenin protein expression in human HT-29 cells at 1 uM incubated for 72 hrs by Western blot analysis; type: functional, cell-based
# HT-29 [10] = assay: Inhibition of PI3K-p85 protein expression in human HT-29 cells at 1 uM incubated for 72 hrs by Western blot analysis; type: functional, cell-based
# HT-29 [11] = assay: Inhibition of pan-AKT protein expression in human HT-29 cells at 1 uM incubated for 72 hrs by Western blot analysis; type: functional, cell-based
# HT-29 [12] = assay: Inhibition of AKT protein expression in human HT-29 cells at 1 uM incubated for 72 hrs by Western blot analysis; type: functional, cell-based
# HT-29 [13] = assay: Induction of cell cycle arrest in human HT-29 cells assessed as accumulation of cells at S phase at 4 uM incubated for 24 hrs by RNase/PI staining based flow cytometry analysis (reference value: 17.934 %); type: functional
# HT-29 [14] = assay: Induction of mitochondrial damage in human HT-29 cells assessed as increase in monomer formation at 4 uM incubated for 24 hrs by JC-1 staining based flow cytometry analysis; type: functional, cell-based
# In short: (§2)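 HT-29 cells exposed 24 h to test agent at 1, 2 or 4 μM, then stained with JC-1. Flow cytometry scored the % of cells in JC-1 aggregate versus monomer populations. Treated groups were compared with untreated control by two-way ANOVA with Tukey's post hoc test.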
# HT-29 [15] = assay: Induction of apoptosis in human HT29 cells assessed as increase in early apoptotic cells at 4 uM incubated for 24 hrs by annexin V/PI staining based flow cytometry analysis; type: functional, cell-based; in short: as §1
# HT-29 [16] = assay: Induction of apoptosis in human HT29 cells assessed as increase in late apoptotic cells at 4 uM incubated for 24 hrs by annexin V/PI staining based flow cytometry analysis; type: functional, cell-based; in short: as §1
# [17] = biological target: Phosphatidylinositol 3-kinase regulatory subunit alpha (Homo sapiens) (UniProt P27986); assay: Inhibition of PI3K-P85 phosphorylation in human HT-29 cells at 4 uM incubated for 72 hrs by Western blot analysis; type: cell-based
# [18] = biological target: Glycogen synthase kinase-3 beta (Homo sapiens) (UniProt P49841); assay: Inhibition of GSK3beta phosphorylation in human HT-29 cells at 4 uM incubated for 72 hrs by Western blot analysis; type: cell-based
# HT-29 [19] = assay: Inhibition of APC protein expression in human HT-29 cells at 4 uM incubated for 72 hrs by Western blot analysis; type: functional, cell-based
# HT-29 [20] = assay: Inhibition of phosphorylated GSK-3beta protein expression in human HT-29 cells at 4 uM incubated for 72 hrs by Western blot analysis; type: functional, cell-based
# HT-29 [21] = assay: Inhibition of phosphorylated PI3K-p85 protein expression in human HT-29 cells at 4 uM incubated for 72 hrs by Western blot analysis; type: functional, cell-based
# HT-29 [22] = assay: Inhibition of AKT protein expression in human HT-29 cells at 4 uM incubated for 72 hrs by Western blot analysis; type: functional, cell-based
# HT-29 [23] = assay: Induction of mitochondrial damage in human HT-29 cells assessed as increase in monomer formation at 2 uM incubated for 24 hrs by JC-1 staining based flow cytometry analysis; type: functional, cell-based; in short: as §2
# [24] = biological target: Phosphatidylinositol 3-kinase regulatory subunit alpha (Homo sapiens) (UniProt P27986); assay: Inhibition of PI3K-P85 phosphorylation in human HT-29 cells at 2 uM incubated for 72 hrs by Western blot analysis; type: cell-based
# [25] = biological target: T1, Catenin beta-1 (Homo sapiens) (UniProt P35222); assay: Inhibition of beta-catenin phosphorylation in human HT-29 cells at 2 uM incubated for 72 hrs by Western blot analysis; type: cell-based
# T1 sequence (whole entry): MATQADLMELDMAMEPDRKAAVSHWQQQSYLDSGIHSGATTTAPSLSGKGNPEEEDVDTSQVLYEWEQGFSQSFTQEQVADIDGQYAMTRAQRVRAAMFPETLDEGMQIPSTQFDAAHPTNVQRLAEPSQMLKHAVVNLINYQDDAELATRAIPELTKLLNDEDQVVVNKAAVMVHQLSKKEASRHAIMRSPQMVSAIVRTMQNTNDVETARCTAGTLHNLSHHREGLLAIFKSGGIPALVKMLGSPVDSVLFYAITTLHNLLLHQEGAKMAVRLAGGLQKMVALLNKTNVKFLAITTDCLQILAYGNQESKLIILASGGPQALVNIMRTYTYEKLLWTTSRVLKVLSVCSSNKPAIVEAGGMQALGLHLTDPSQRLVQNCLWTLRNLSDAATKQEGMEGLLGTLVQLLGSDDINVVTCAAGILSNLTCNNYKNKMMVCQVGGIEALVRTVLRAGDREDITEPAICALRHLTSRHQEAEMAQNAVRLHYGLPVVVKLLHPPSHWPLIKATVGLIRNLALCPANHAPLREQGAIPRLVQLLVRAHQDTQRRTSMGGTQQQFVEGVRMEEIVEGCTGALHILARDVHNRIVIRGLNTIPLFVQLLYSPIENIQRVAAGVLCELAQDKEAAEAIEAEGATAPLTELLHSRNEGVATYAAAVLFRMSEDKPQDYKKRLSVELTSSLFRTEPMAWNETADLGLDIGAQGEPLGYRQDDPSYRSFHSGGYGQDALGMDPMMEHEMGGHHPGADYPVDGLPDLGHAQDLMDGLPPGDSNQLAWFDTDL
# HT-29 [26] = assay: Inhibition of TAB-182 protein expression in human HT-29 cells at 2 uM incubated for 72 hrs by Western blot analysis; type: functional, cell-based
# HT-29 [27] = assay: Inhibition of phosphorylated PI3K-p85 protein expression in human HT-29 cells at 2 uM incubated for 72 hrs by Western blot analysis; type: functional, cell-based
# HT-29 [28] = assay: Inhibition of AKT protein expression in human HT-29 cells at 2 uM incubated for 72 hrs by Western blot analysis; type: functional, cell-based
# Chain of Phosphatidylinositol 3-kinase regulatory subunit alpha (Homo sapiens) (P27986 whole entry): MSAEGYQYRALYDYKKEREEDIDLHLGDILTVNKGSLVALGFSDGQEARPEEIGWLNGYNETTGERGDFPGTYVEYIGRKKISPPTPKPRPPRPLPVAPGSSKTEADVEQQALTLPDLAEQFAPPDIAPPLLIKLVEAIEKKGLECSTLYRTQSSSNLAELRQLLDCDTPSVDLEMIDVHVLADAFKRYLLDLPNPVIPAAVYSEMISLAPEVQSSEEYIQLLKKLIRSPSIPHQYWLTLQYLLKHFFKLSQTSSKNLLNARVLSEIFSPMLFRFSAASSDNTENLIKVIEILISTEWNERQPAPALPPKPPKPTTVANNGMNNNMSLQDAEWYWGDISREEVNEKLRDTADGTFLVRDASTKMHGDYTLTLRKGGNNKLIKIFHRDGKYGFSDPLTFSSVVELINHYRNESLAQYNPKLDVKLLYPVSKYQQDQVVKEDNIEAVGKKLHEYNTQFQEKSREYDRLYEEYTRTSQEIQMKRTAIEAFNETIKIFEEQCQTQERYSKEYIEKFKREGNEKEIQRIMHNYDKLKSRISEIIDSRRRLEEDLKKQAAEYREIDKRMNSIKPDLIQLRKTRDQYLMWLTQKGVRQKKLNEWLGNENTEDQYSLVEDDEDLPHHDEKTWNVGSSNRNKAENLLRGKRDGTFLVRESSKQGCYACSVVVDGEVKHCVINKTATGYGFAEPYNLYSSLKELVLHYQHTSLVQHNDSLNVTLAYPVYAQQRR
# Chain of Glycogen synthase kinase-3 beta (Homo sapiens) (P49841 whole entry, looked up): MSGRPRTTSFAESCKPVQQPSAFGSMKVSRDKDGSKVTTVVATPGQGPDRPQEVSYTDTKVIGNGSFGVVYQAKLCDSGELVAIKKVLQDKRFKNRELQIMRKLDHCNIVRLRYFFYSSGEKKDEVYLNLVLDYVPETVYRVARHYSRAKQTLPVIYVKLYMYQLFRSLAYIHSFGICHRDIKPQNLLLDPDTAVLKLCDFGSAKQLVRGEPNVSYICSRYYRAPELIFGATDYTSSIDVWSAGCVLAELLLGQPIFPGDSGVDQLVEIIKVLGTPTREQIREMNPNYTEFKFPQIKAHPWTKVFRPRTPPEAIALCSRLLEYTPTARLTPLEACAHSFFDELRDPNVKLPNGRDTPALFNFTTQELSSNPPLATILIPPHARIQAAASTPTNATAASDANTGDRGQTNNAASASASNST
compound,measurement,setting,value
COc1ccc(-n2c(SCCc3c[nH]c4ccccc34)nnc2-c2ccncc2)cc1,Activity,HT-29 [1],22.841%
same,Activity,HT-29 [2],1.225%
same,Activity,HT-29 [3],Active
same,Activity,HT-29 [4],Active
same,Activity,HT-29 [5],Active
same,inhibition,[6],Active
same,inhibition,HT-29 [7],Active
same,inhibition,HT-29 [8],Active
same,inhibition,HT-29 [9],Active
same,inhibition,HT-29 [10],Active
same,inhibition,HT-29 [11],Active
same,inhibition,HT-29 [12],Active
COc1cccc(-n2c(SCCc3c[nH]c4ccccc34)nnc2-c2ccncc2)c1,Activity,HT-29 [13],20.837%
same,Activity,HT-29 [14],Active
same,Activity,HT-29 [15],Active
same,Activity,HT-29 [16],Active
same,inhibition,[17],Active
same,inhibition,[18],Active
same,inhibition,HT-29 [19],Active
same,inhibition,HT-29 [20],Active
same,inhibition,HT-29 [21],Active
same,inhibition,HT-29 [22],Active
Fc1ccccc1-n1c(SCCc2c[nH]c3ccccc23)nnc1-c1ccncc1,Activity,HT-29 [23],Active
same,inhibition,[24],Active
same,inhibition,[25],Active
same,inhibition,HT-29 [26],Active
same,inhibition,HT-29 [27],Active
same,inhibition,HT-29 [28],Active
